Results on 11 molecules are retold here after ChEMBL document CHEMBL1143382, “Discovery of chiral cyclopropyl dihydro-alkylthio-benzyl-oxopyrimidine (S-DABO) derivatives as potent HIV-1 reverse transcriptase inhibitors with high activity against clinically relevant mutants” (J Med Chem, 2009).

As usually defined, the EC50 is the concentration at which the effect is half-maximal. Low values mean higher potency in that assay, high ones lower potency in that assay. In general, CC50 refers to the concentration that lowers cell viability or growth by half. For orientation: Ki means a measure of affinity in units of concentration, obtained from inhibition or displacement.

The target of series [1] is Human immunodeficiency virus type 1 reverse transcriptase (Human immunodeficiency virus 1) (UniProt Q72547).
Series [2] deals with Human immunodeficiency virus type 1 reverse transcriptase (Human immunodeficiency virus 1), Q72547 [K103N].
Series [3] deals with Human immunodeficiency virus type 1 reverse transcriptase (Human immunodeficiency virus 1), Q72547 [Y181I].
The subject of series [4] is Human immunodeficiency virus 1. As to the kind of experiment: Antiviral activity against wild type HIV1 NL4-3 infected in human MT4 cells after 5 days by MTT assay. Format: functional, organism-based. The settings on record: Human immunodeficiency virus 1, NL4-3, MT4, 120 h. For orientation: Formazan colour is commonly taken as a measure of viable cells.
The subject of series [5] is Human immunodeficiency virus 1. As to the kind of experiment: Antiviral activity against HIV1 reverse transcriptase K103N mutant infected in human MT4 cells after 5 days by MTT assay. Format: functional, organism-based. The settings on record: Human immunodeficiency virus 1, MT4, 120 h. In outline: (§1)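 MT-4 lymphoid cells infected with the HIV-1 strain carrying the indicated RT mutation in the presence of varying compound concentrations. Viable cells counted by tetrazolium (MTT) colorimetric read-out at day 5 post-infection. […] Mock-infected cells were used for cytotoxicity. Values are means of at least two experiments.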

Series [6] deals with Human immunodeficiency virus 1. As to the kind of experiment: Antiviral activity against HIV1 reverse transcriptase Y181C mutant infected in human MT4 cells after 5 days by MTT assay. The format is functional, organism-based. The conditions noted are these: Human immunodeficiency virus 1, MT4, 120 h. In outline:
as §1

Series [7] has as its system Human immunodeficiency virus 1. In words: Antiviral activity against HIV1 reverse transcriptase Y188L mutant infected in human MT4 cells after 5 days by MTT assay. Format: functional, organism-based. The conditions noted are these: Human immunodeficiency virus 1, MT4, 120 h. In outline:
as §1

A short description of series [8]: Cytotoxicity against human MT4 cells by MTT assay. Format: cell-based.
In series [9] the target is Human immunodeficiency virus type 1 reverse transcriptase (Human immunodeficiency virus 1) (UniProt Q72547). As to the kind of experiment: Binding affinity to HIV1 reverse transcriptase treated for 3 mins by surface plasmon resonance. For orientation: SPR reads the build-up and loss of mass on a sensor chip optically.
Series [10] concerns the target T1, Human immunodeficiency virus type 1 reverse transcriptase (Human immunodeficiency virus 1, UniProt Q72547). In words: Inhibition of wild type HIV1 free reverse transcriptase.
Series [11] deals with T1, Human immunodeficiency virus type 1 reverse transcriptase. In words: Inhibition of wild type HIV1 reverse transcriptase-DNA binary complex.
Series [12] has the same target. As to the kind of experiment: Inhibition of wild type HIV1 reverse transcriptase-DNA-dNTP ternary complex.
Series [13] addresses T2, Human immunodeficiency virus type 1 reverse transcriptase (Human immunodeficiency virus 1, UniProt Q72547, K103N). As to the kind of experiment: Inhibition of HIV1 recombinant free reverse transcriptase K103N mutant expressed in Escherichia coli BL21.
Series [14] concerns the target T2, Human immunodeficiency virus type 1 reverse transcriptase. In words: Inhibition of HIV1 recombinant reverse transcriptase K103N mutant-DNA binary complex expressed in Escherichia coli BL21.
For series [15] the target is unchanged. As to the kind of experiment: Inhibition of HIV1 recombinant reverse transcriptase K103N mutant-DNA-dNTP ternary complex expressed in Escherichia coli BL21.

For the molecule `Cc1c([C@H](C)c2c(F)cccc2F)nc(SC/C=C/c2ccccc2)[nH]c1=O`, the ID50 in [1] amounted to 10 nM; in series [2], 470 nM; in series [3], 2990 nM.
As to `COc1ccc([C@H]2C[C@@H]2CSc2nc([C@@H](C)c3c(F)cccc3F)c(C)c(=O)[nH]2)cc1`, the EC50 is 90 nM in [4], 5510 nM in [5], 7240 nM in series [6] and 1080 nM in series [7]. The molecule further came in with a CC50 in series [8] greater than 56200 nM. The ID50 came out at 120 nM in series [1], 830 nM in series [2] and 2300 nM in [3].
As for `COc1ccc([C@@H]2C[C@H]2CSc2nc([C@H](C)c3c(F)cccc3F)c(C)c(=O)[nH]2)cc1`, the EC50 came out at 0.07 nM in [4], 36 nM in series [5], 13 nM in series [6] and 1.5 nM in [7]. The molecule further gave a CC50 in series [8] of 14600 nM. The molecule also came in with a Ka in series [9] of 1 ×10⁴ /M/s. Also, the Ki came out at 10 nM in [10]; 8 nM in series [11]; 9 nM in [12]; 65 nM in [13]; 40 nM in [14]; 30 nM in series [15]. The ID50 in series [1] was determined as 20 nM; in [2] it was 40 nM; in [3], 800 nM.
As for `Cc1ccnc2c1NC(=O)c1cccnc1N2C1CC1` [NEVIRAPINE], the EC50 in series [6] and in series [7] was greater than 7500 nM each time. The CC50 in [8] was greater than 7500 nM.
For `COc1ccc([C@@H]2C[C@H]2CSc2nc([C@@H](C)c3c(F)cccc3F)c(C)c(=O)[nH]2)cc1`, the concentration giving a half-maximal response (EC50) was found to be 4.9 nM in [4], 2550 nM in series [5], 520 nM in series [6] and 190 nM in series [7]. Further, the CC50 in series [8] was 47200 nM. The ID50 came to 300 nM in [1], 600 nM in series [2] and 6000 nM in series [3].
Regarding `COc1ccc([C@H]2C[C@@H]2CSc2nc([C@H](C)c3c(F)cccc3F)c(C)c(=O)[nH]2)cc1`, the concentration for a half-maximal effect (EC50) was found to be 10 nM in series [4], 3710 nM in [5], 2700 nM in series [6] and 700 nM in series [7]. Also, the CC50 in series [8] is greater than 56200 nM. Also, the Ki in [10] came out at 40 nM; in [11], 30 nM; in [12] it was 40 nM; in series [13], 600 nM; in [14], 400 nM; in series [15], 300 nM. Moreover, the figures for the ID50 in series [1], in series [2] and in series [3] were 40 nM, 400 nM and 900 nM, respectively.
As for `COc1ccc(/C=C/CSc2nc([C@@H](C)c3c(F)cccc3F)c(C)c(=O)[nH]2)cc1`, the figures for the ID50 in series [1], in series [2] and in series [3] were 600 nM, 7010 nM and 27800 nM, respectively.
The molecule `Cc1cc(C#N)cc(C)c1Oc1nc(Nc2ccc(C#N)cc2)nc(N)c1Br` returned a Ka in [9] of 0.8 ×10⁴ /M/s.
Take `COc1ccc(/C=C/CSc2nc(C(C)c3c(F)cccc3F)c(C)c(=O)[nH]2)cc1` (racemic): the Ka in [9] was determined as 1 ×10⁴ /M/s.
As for `O=C1Nc2ccc(Cl)cc2[C@@](C#CC2CC2)(C(F)(F)F)O1` [EFAVIRENZ], the EC50 was determined as 8 nM in [6] and 3 nM in [7]. In addition, the CC50 in series [8] is greater than 320 nM.
Consider `COc1ccc(C2CC2CSc2nc(C(C)c3c(F)cccc3F)c(C)c(=O)[nH]2)cc1` (racemic), for which the EC50 in series [4] came out at 0.6 nM; in [5], 520 nM; in series [6], 160 nM; in [7] it was 45 nM. For the same molecule, the CC50 in series [8] was 37300 nM. For the same molecule, the ID50 in series [1] worked out at 40 nM; in [2] it was 3000 nM; in series [3], 6000 nM.
